Experimental data reported in ChEMBL document CHEMBL4152247, “Discovery of novel 2,4-diarylaminopyrimidine derivatives as potent and selective epidermal growth factor receptor (EGFR) inhibitors against L858R/T790M resistance mutation” (Eur J Med Chem, 2018).
Activity calls are given as the source filed them. The rule behind the calls is not given here.

Organism: Homo sapiens
Test: Selectivity index, ratio of IC50 for wild type EGFR expressing human A431 cells to IC50 for EGFR T790M/L858R double mutant expressing human NCI-H1975 cells
Settings: not given

Q: `C=CC(=O)Nc1cc(Nc2nccc(Nc3ccccc3-n3cccn3)n2)c(OC)cc1N(C)CCN(C)C` was tested. Which Ratio IC50 did it give?
A: 148

Q: `C=CC(=O)Nc1cc(Nc2nccc(Nc3ccccc3-c3ccn(C)n3)n2)c(OC)cc1N(C)CCN(C)C` was tested. Which Ratio IC50 did it give?
A: 124

Q: How did the Ratio IC50 turn out when `C=CC(=O)Nc1cc(Nc2nccc(Nc3ccccc3-n3nccn3)n2)c(OC)cc1N1CCC(N(C)C)CC1` was run?
A: 39

Q: How did the Ratio IC50 turn out when `C=CC(=O)Nc1cc(Nc2nccc(Nc3ccccc3-c3ccn(C)n3)n2)c(OC)cc1OCCN(C)C` was run?
A: 18

Q: For `C=CC(=O)Nc1cc(Nc2nccc(Nc3ccccc3-c3ncn(C)n3)n2)c(OC)cc1N(C)CCN(C)C`, which Ratio IC50 is on record?
A: 20

Test system: A-431
Test: Antiproliferative activity against wild type EGFR expressing human A431 cells after 72 hrs by SRB assay
Type: cell-based
Settings: A-431, 72 h
In short: (§1)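 SRB assay: cells seeded at 5×10^3 per well for 24 h, then exposed to serial dilutions for 72 h. DMSO stocks were 10.0 mg/ml. Cells were fixed with 10% TCA at 4 °C for 1 h and stained 15 min with 4 mg/mL SRB in 1% acetic acid. Absorbance was read at 515 nm. Inhibition was taken as [1-(A515 treated/A515 control)]×100%. IC50 was obtained by the logit method, averaging at least three independent experiments.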

Q: `C=CC(=O)Nc1cc(Nc2nccc(Nc3ccccc3-n3cccn3)n2)c(OC)cc1N(C)CCN(C)C` was tested. Which IC50 did it give?
A: 10100 nM

Q: How did the IC50 turn out when `C=CC(=O)Nc1cc(Nc2nccc(Nc3ccccc3-c3ccn(C)n3)n2)c(OC)cc1N(C)CCN(C)C` was run?
A: 7370 nM

Q: How did the IC50 turn out when `C=CC(=O)Nc1cc(Nc2nccc(Nc3ccccc3-n3nccn3)n2)c(OC)cc1N1CCC(N(C)C)CC1` was run?
A: 2760 nM

Q: Which IC50 does the source give for `C=CC(=O)Nc1cc(Nc2nccc(Nc3ccccc3-c3ccn(C)n3)n2)c(OC)cc1OCCN(C)C` here?
A: 1580 nM

Q: Which IC50 does the source give for `C=CC(=O)Nc1cc(Nc2nccc(Nc3ccccc3-c3ncn(C)n3)n2)c(OC)cc1N(C)CCN(C)C` here?
A: 1500 nM

Test system: Mus musculus
Test: Toxicity in BALB/c athymic nude mouse xenografted with EGFR T790M/L858R double mutant expressing human NCI-H1975 cells assessed as body weight loss at 10 to 20 mg/kg, po bid for 21 days
Type: organism-based
Settings: in vivo, 504 h

Q: For `C=CC(=O)Nc1cc(Nc2nccc(Nc3ccccc3-c3ccn(C)n3)n2)c(OC)cc1N(C)CCN(C)C`, which Activity is on record?
A: Non-Toxic

Organism: Homo sapiens
Test: Selectivity ratio of IC50 for recombinant human GST-tagged wild type EGFR to IC50 for recombinant human GST-tagged EGFR T790M/L858R double mutant
Settings: not given

Q: How did the Ratio IC50 turn out when `C=CC(=O)Nc1cc(Nc2nccc(Nc3ccccc3-n3nccn3)n2)c(OC)cc1N(C)CCN(C)C` was run?
A: 8

Q: Which Ratio IC50 does the source give for `C=CC(=O)Nc1cc(Nc2nccc(Nc3ccccc3-n3cccn3)n2)c(OC)cc1N(C)CCN(C)C` here?
A: 158

Q: How did the Ratio IC50 turn out when `C=CC(=O)Nc1cc(Nc2nccc(Nc3ccccc3-c3ccn(C)n3)n2)c(OC)cc1N(C)CCN(C)C` was run?
A: 85

Q: With `C=CC(=O)Nc1cc(Nc2nccc(Nc3ccccc3-c3ccn(C)n3)n2)c(OC)cc1OCCN(C)C` as the molecule, how does the Ratio IC50 read?
A: 19

Q: With `C=CC(=O)Nc1cc(Nc2nccc(Nc3ccccc3-c3ncn(C)n3)n2)c(OC)cc1N(C)CCN(C)C` as the molecule, how does the Ratio IC50 read?
A: 86

Test system: NCI-H1975
Test: Antitumor activity against EGFR T790M/L858R double mutant expressing human NCI-H1975 cells xenografted in po dosed BALB/c athymic nude mouse assessed as tumor growth inhibition administered as bid for 21 days
Type: functional, organism-based
Settings: not given

Q: Which TGI does the source give for `C=CC(=O)Nc1cc(Nc2nccc(Nc3ccccc3-c3ccn(C)n3)n2)c(OC)cc1N(C)CCN(C)C` here?
A: Dose-dependent effect

Target: Epidermal growth factor receptor (Homo sapiens, UniProt P00533, L858R/T790M)
Test: Inhibition of recombinant human GST-tagged EGFR T790M/L858R double mutant expressed in baculovirus expression system using poly (Glu, Tyr) 4:1 as substrate after 1 hr by ELISA
Settings: not given

Chain of Epidermal growth factor receptor (Homo sapiens, UniProt P00533, L858R/T790M) (P00533 25-1210 T790M/L858R limits assumed): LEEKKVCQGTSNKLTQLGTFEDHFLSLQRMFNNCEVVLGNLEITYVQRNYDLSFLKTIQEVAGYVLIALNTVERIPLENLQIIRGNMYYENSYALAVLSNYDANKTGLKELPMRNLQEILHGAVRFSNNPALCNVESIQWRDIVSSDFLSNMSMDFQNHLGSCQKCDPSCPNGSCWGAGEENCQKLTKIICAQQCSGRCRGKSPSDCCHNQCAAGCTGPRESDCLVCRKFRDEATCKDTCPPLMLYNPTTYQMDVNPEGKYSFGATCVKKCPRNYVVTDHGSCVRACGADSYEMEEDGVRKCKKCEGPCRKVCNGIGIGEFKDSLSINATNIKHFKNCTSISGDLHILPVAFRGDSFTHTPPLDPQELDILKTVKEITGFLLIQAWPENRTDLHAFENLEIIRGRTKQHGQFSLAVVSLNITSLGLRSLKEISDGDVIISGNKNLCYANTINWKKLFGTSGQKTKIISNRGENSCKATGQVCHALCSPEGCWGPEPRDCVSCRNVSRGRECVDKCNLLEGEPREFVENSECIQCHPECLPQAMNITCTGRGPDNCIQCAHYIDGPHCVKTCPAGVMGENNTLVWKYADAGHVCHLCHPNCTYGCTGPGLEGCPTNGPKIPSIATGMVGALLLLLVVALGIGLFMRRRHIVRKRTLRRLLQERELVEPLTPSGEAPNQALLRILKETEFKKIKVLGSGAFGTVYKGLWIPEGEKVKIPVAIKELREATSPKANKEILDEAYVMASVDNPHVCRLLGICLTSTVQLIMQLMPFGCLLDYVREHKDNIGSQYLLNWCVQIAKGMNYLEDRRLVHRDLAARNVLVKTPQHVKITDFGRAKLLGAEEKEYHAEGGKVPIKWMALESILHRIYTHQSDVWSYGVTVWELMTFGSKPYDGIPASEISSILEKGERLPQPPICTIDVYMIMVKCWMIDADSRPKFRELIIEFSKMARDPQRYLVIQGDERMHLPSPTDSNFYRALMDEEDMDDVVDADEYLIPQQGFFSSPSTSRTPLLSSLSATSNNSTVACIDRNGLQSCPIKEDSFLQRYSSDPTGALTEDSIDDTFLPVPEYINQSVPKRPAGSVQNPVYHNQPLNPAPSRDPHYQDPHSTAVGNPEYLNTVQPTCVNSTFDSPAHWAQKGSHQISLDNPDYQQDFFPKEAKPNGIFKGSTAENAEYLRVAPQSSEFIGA

Q: `C=CC(=O)Nc1cc(Nc2nccc(Nc3ccccc3-n3nccn3)n2)c(OC)cc1N(C)CCN(C)C` was tested. Which IC50 did it give?
A: 33.1 nM

Q: `C=CC(=O)Nc1cc(Nc2nccc(Nc3ccccc3-n3cccn3)n2)c(OC)cc1N(C)CCN(C)C` was tested. Which IC50 did it give?
A: 4.1 nM

Q: `C=CC(=O)Nc1cc(Nc2nccc(Nc3ccccc3-c3ccn(C)n3)n2)c(OC)cc1N(C)CCN(C)C` was tested. Which IC50 did it give?
A: 4.1 nM

Q: How did the IC50 turn out when `C=CC(=O)Nc1cc(Nc2nccc(Nc3ccccc3-n3nccn3)n2)c(OC)cc1N1CCC(N(C)C)CC1` was run?
A: 202 nM

Q: Which IC50 does the source give for `C=CC(=O)Nc1cc(Nc2nccc(Nc3ccccc3-c3ccn(C)n3)n2)c(OC)cc1OCCN(C)C` here?
A: 16.4 nM

Q: With `C=CC(=O)Nc1cc(Nc2nccc(Nc3ccccc3-c3ncn(C)n3)n2)c(OC)cc1N(C)CCN(C)C` as the molecule, how does the IC50 read?
A: 7.7 nM

Test system: Epidermal growth factor receptor (Homo sapiens), P00533 [L858R,T790M]
Test: Inhibition of EGF-induced EGFR T790M/L858R double mutant in human NCI-H1975 cells assessed as decrease in AKT phosphorylation preincubated for 2 hrs followed by EGF induction and measured after 10 mins by Western blot analysis
Type: cell-based
Settings: not given
In short: (§2)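 Cells were treated with or without compound for 2 h, then stimulated with 50 ng/ml EGF for 10 min. They were lysed in SDS lysis buffer for Western blot. Blots were probed for p-EGFR, EGFR, p-ERK, ERK, p-AKT and AKT, with tubulin as reference.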

Chain of Epidermal growth factor receptor (Homo sapiens), P00533 [L858R,T790M] (P00533 whole entry T790M/L858R, looked up): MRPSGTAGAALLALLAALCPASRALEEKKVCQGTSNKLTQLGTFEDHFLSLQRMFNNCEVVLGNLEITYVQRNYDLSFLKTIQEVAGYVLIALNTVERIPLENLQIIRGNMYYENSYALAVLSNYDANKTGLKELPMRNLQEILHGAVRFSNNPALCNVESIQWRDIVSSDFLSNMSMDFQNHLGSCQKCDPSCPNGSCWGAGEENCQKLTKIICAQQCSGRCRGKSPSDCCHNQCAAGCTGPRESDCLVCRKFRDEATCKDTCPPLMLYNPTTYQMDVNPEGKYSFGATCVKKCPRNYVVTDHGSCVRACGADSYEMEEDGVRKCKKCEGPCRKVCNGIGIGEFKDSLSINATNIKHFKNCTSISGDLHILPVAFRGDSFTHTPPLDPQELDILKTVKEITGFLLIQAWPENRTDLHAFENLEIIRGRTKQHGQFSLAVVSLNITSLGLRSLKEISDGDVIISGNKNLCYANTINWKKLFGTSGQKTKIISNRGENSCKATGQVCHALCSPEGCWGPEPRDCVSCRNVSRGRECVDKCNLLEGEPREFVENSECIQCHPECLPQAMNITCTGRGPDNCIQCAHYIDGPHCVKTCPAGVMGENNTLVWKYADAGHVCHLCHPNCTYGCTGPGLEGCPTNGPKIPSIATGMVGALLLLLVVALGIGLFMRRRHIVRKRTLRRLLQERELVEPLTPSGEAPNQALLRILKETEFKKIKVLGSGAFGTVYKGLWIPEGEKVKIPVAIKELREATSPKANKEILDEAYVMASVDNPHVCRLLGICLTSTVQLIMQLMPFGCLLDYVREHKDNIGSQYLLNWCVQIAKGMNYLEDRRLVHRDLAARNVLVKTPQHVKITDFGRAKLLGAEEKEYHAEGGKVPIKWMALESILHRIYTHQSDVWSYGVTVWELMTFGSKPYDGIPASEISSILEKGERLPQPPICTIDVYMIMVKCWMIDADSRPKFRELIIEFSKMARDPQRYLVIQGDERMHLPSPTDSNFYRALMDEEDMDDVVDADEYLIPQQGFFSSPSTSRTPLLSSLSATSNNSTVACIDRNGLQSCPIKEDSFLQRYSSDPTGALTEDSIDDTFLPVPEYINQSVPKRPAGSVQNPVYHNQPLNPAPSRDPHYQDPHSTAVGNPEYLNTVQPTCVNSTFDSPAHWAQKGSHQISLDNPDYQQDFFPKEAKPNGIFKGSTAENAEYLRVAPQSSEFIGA

Q: `C=CC(=O)Nc1cc(Nc2nccc(Nc3ccccc3-c3ccn(C)n3)n2)c(OC)cc1N(C)CCN(C)C` was tested. Which inhibition did it give?
A: Dose-dependent effect

Test system: Mus musculus
Test: In vivo inhibition of wild type EGFR phosphorylation in tumor of BALB/c athymic nude mouse xenografted with human A431 cells assessed as decrease in Akt phosphorylation at 10 mg/kg, po bid for 21 days
Settings: 504 h

Q: Which “inhibition (INH)” value does the source give for `C=CC(=O)Nc1cc(Nc2nccc(Nc3ccccc3-c3ccn(C)n3)n2)c(OC)cc1N(C)CCN(C)C` here?
A: Not Active

Test system: Mus musculus
Test: Toxicity in BALB/c athymic nude mouse xenografted with wild type EGFR expressing human A431 cells assessed as body weight loss at 10 to 20 mg/kg, po bid for 21 days
Settings: in vivo, 504 h

Q: Which Activity does the source give for `C=CC(=O)Nc1cc(Nc2nccc(Nc3ccccc3-c3ccn(C)n3)n2)c(OC)cc1N(C)CCN(C)C` here?
A: Non-Toxic

Test system: Mus musculus
Test: In vivo inhibition of EGFR T790M/L858R double mutant phosphorylation in tumor of BALB/c athymic nude mouse xenografted with human NCI-H1975 cells assessed as decrease in Akt phosphorylation at 10 mg/kg, po bid for 21 days
Type: functional, organism-based
Settings: not given
In short: (§3)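 Western blot of NCI-H1975 xenograft tumors from mice given 10 mg/kg orally twice daily. Phospho-EGFR and phospho-Akt were quantified against the vehicle control group. Significance was set at p < 0.05.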

Q: With `C=CC(=O)Nc1cc(Nc2nccc(Nc3ccccc3-c3ccn(C)n3)n2)c(OC)cc1N(C)CCN(C)C` as the molecule, how does the inhibition read?
A: Active

Test system: NCI-H1975
Test: Antitumor activity against EGFR T790M/L858R double mutant expressing human NCI-H1975 cells xenografted in BALB/c athymic nude mouse assessed as tumor growth inhibition at 10 mg/kg, po bid for 21 days
Type: functional, organism-based
Settings: not given
In short: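 5×10^6 NCI-H1975 cells injected subcutaneously into the right flank of athymic mice. At tumour volume 100-300 mm³, mice were randomised (n = 6 per group) to vehicle or drug. Drug given orally twice daily. Tumour size and body weight were measured on set days, with volume = length×width²/2. Results are group means with SEM.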

Q: With `C=CC(=O)Nc1cc(Nc2nccc(-c3cn(C)c4ccccc34)n2)c(OC)cc1N(C)CCN(C)C` [OSIMERTINIB] as the molecule, how does the TGI read?
A: Active

Test system: Epidermal growth factor receptor (Homo sapiens), P00533 [L858R,T790M]
Test: Inhibition of EGF-induced EGFR T790M/L858R double mutant in human NCI-H1975 cells assessed as decrease in ERK phosphorylation preincubated for 2 hrs followed by EGF induction and measured after 10 mins by Western blot analysis
Type: cell-based
Settings: not given
In short: as §2

Q: With `C=CC(=O)Nc1cc(Nc2nccc(Nc3ccccc3-c3ccn(C)n3)n2)c(OC)cc1N(C)CCN(C)C` as the molecule, how does the inhibition read?
A: Dose-dependent effect

Test system: Mus musculus
Test: In vivo inhibition of wild type EGFR phosphorylation in tumor of BALB/c athymic nude mouse xenografted with human A431 cells at 10 mg/kg, po bid for 21 days
Settings: 504 h

Q: Which “inhibition (INH)” value does the source give for `C=CC(=O)Nc1cc(Nc2nccc(Nc3ccccc3-c3ccn(C)n3)n2)c(OC)cc1N(C)CCN(C)C` here?
A: Not Active

Test system: Epidermal growth factor receptor (Homo sapiens), P00533 [L858R,T790M]
Test: Inhibition of EGF-induced EGFR T790M/L858R double mutant phosphorylation in human NCI-H1975 cells preincubated for 2 hrs followed by EGF induction and measured after 10 mins by Western blot analysis
Type: cell-based
Settings: not given
In short: as §2

Q: For `C=CC(=O)Nc1cc(Nc2nccc(Nc3ccccc3-c3ccn(C)n3)n2)c(OC)cc1N(C)CCN(C)C`, which inhibition is on record?
A: Dose-dependent effect

Test system: A431 (Homo sapiens)
Test: Antitumor activity against wild type EGFR expressing human A431 cells xenografted in BALB/c athymic nude mouse assessed as tumor growth inhibition at 20 mg/kg, po bid for 21 days relative to vehicle-treated control
Settings: in vivo, 504 h

Q: For `C=CC(=O)Nc1cc(Nc2nccc(Nc3ccccc3-c3ccn(C)n3)n2)c(OC)cc1N(C)CCN(C)C`, which TGI is on record?
A: < 20%

Target: T1, Epidermal growth factor receptor (Homo sapiens, UniProt P00533)
Test: Inhibition of EGF-induced wild type EGFR phosphorylation in human A431 cells at 0.1 to 1000 nM preincubated for 2 hrs followed by EGF induction and measured after 10 mins by Western blot analysis
Type: cell-based
Settings: 1 µM
In short: as §2

T1 sequence (P00533 whole entry): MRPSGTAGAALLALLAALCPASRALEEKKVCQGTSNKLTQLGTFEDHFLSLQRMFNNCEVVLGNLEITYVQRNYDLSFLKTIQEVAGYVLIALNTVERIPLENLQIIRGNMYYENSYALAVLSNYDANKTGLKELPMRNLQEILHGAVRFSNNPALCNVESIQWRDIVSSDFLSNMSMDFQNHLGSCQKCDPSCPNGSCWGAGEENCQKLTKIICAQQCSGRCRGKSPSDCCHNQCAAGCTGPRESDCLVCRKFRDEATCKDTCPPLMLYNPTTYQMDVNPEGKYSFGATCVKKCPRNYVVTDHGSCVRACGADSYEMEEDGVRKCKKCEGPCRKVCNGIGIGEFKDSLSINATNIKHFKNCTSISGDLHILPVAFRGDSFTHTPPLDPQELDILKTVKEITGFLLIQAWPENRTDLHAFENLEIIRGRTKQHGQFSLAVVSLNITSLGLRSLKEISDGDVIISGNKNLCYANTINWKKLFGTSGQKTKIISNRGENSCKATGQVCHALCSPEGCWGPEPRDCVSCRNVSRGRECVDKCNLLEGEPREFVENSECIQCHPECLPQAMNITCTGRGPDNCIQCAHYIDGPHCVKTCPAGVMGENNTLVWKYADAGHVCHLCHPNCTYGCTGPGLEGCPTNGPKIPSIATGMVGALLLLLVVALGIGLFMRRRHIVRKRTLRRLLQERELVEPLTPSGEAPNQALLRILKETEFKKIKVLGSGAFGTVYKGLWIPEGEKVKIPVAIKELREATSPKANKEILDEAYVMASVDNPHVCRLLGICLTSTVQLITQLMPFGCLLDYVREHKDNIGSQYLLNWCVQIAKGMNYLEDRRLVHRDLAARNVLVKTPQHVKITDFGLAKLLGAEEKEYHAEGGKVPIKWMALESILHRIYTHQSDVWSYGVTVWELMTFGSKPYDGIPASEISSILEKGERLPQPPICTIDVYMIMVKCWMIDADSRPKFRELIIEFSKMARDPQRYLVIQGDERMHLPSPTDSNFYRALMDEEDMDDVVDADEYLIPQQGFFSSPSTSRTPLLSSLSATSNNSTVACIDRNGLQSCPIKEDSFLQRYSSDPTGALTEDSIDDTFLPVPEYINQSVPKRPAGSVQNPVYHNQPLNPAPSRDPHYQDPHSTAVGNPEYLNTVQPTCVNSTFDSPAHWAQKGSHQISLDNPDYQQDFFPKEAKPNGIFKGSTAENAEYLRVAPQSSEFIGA

Q: How did the “inhibition (INH)” value turn out when `C=CC(=O)Nc1cc(Nc2nccc(Nc3ccccc3-c3ccn(C)n3)n2)c(OC)cc1N(C)CCN(C)C` was run?
A: Not Active

Test system: NCI-H1975
Test: Antiproliferative activity against EGFR T790M/L858R double mutant expressing human NCI-H1975 cells after 72 hrs by SRB assay
Type: functional, cell-based
Settings: NCI-H1975, 72 h
In short: as §1

Q: How did the IC50 turn out when `C=CC(=O)Nc1cc(Nc2nccc(Nc3ccccc3-n3cccn3)n2)c(OC)cc1N(C)CCN(C)C` was run?
A: 68 nM

Q: With `C=CC(=O)Nc1cc(Nc2nccc(Nc3ccccc3-c3ccn(C)n3)n2)c(OC)cc1N(C)CCN(C)C` as the molecule, how does the IC50 read?
A: 59 nM

Q: With `C=CC(=O)Nc1cc(Nc2nccc(Nc3ccccc3-n3nccn3)n2)c(OC)cc1N1CCC(N(C)C)CC1` as the molecule, how does the IC50 read?
A: 70 nM

Q: `C=CC(=O)Nc1cc(Nc2nccc(Nc3ccccc3-c3ccn(C)n3)n2)c(OC)cc1OCCN(C)C` was tested. Which IC50 did it give?
A: 85 nM

Q: With `C=CC(=O)Nc1cc(Nc2nccc(Nc3ccccc3-c3ncn(C)n3)n2)c(OC)cc1N(C)CCN(C)C` as the molecule, how does the IC50 read?
A: 74 nM

Test system: Mus musculus
Test: In vivo inhibition of EGFR T790M/L858R double mutant phosphorylation in tumor of BALB/c athymic nude mouse xenografted with human NCI-H1975 cells at 10 mg/kg, po bid for 21 days
Type: functional, organism-based
Settings: not given
In short: as §3

Q: Which inhibition does the source give for `C=CC(=O)Nc1cc(Nc2nccc(Nc3ccccc3-c3ccn(C)n3)n2)c(OC)cc1N(C)CCN(C)C` here?
A: Active

Target: T1, Epidermal growth factor receptor
Test: Inhibition of recombinant human GST-tagged wild type EGFR expressed in baculovirus expression system using poly (Glu, Tyr) 4:1 as substrate after 1 hr by ELISA
Settings: not given

Q: For `C=CC(=O)Nc1cc(Nc2nccc(Nc3ccccc3-n3nccn3)n2)c(OC)cc1N(C)CCN(C)C`, which IC50 is on record?
A: 281 nM

Q: How did the IC50 turn out when `C=CC(=O)Nc1cc(Nc2nccc(Nc3ccccc3-n3cccn3)n2)c(OC)cc1N(C)CCN(C)C` was run?
A: 648 nM

Q: With `C=CC(=O)Nc1cc(Nc2nccc(Nc3ccccc3-c3ccn(C)n3)n2)c(OC)cc1N(C)CCN(C)C` as the molecule, how does the IC50 read?
A: 350 nM

Q: With `C=CC(=O)Nc1cc(Nc2nccc(Nc3ccccc3-n3nccn3)n2)c(OC)cc1N1CCC(N(C)C)CC1` as the molecule, how does the IC50 read?
A: > 1000 nM

Q: For `C=CC(=O)Nc1cc(Nc2nccc(Nc3ccccc3-c3ccn(C)n3)n2)c(OC)cc1OCCN(C)C`, which IC50 is on record?
A: 317 nM

Q: How did the IC50 turn out when `C=CC(=O)Nc1cc(Nc2nccc(Nc3ccccc3-c3ncn(C)n3)n2)c(OC)cc1N(C)CCN(C)C` was run?
A: 660 nM
